pIC50: −log10 of the molar value. Blank lines part the entries; values can stand above or below the compound they belong to.
Legend:
Serine protease 1 [1] = target: T1, Serine protease 1 (Homo sapiens, UniProt P07477); assay: In vitro inhibitory activity against trypsin
Summary of the method: (§1)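 Enzyme was preincubated 1 h at room temperature with inhibitor across 14 concentrations (1 nM–100 μM final). A405 was read kinetically over 10 min at 37 °C. Percent inhibition came from the linear progress-curve slopes, typically in duplicate.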

Coagulation factor X [2] = target: T2, Coagulation factor X (Homo sapiens, UniProt P00742); assay: In vitro inhibition of coagulation factor Xa.; summary of the method: as §1
T2 sequence (P00742 41-179 limits assumed): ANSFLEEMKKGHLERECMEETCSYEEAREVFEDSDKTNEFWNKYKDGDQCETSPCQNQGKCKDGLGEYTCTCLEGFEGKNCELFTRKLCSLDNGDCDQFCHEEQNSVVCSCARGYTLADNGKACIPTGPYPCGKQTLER
T2 sequence (P00742 235-488 limits assumed): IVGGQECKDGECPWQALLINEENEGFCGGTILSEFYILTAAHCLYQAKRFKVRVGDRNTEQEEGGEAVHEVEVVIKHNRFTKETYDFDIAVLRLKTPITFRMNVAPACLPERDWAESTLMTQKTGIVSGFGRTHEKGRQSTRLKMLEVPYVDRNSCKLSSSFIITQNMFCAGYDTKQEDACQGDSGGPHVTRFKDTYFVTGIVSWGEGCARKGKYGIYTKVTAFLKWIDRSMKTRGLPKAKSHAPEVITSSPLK

Plasminogen [3] = target: T3, Plasminogen (Homo sapiens, UniProt P00747); assay: Inhibition of plasmin at 100 uM
T3 sequence (P00747 97-580 limits assumed): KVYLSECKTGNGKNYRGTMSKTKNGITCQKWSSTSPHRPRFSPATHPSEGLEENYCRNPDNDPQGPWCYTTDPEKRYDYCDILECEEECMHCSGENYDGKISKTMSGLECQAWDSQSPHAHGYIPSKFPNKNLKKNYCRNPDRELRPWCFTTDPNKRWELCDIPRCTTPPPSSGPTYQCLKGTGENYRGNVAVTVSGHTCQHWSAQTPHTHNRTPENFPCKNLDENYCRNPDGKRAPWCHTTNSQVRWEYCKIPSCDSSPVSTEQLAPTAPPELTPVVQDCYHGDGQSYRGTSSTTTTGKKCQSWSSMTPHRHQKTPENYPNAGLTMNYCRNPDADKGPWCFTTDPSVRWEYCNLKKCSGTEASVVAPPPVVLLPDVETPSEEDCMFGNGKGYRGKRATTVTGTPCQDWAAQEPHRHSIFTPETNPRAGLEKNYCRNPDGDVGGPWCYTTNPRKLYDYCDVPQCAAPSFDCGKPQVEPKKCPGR
T3 sequence (P00747 581-810 limits assumed): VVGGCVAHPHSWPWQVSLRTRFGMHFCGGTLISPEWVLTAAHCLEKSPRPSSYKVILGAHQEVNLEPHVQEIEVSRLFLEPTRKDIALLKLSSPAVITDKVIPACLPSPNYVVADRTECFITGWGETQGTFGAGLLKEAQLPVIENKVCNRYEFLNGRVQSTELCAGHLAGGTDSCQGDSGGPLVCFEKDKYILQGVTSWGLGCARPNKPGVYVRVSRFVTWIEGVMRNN

Prothrombin [4] = target: T4, Prothrombin (Homo sapiens, UniProt P00734); assay: Inhibition of thrombin; summary of the method: as §1
Prothrombin [5] = target: T4, Prothrombin; assay: Inhibition of thrombin at 100 uM
Serine protease 1 [6] = target: T1, Serine protease 1; assay: In vitro inhibitory activity against trypsin at 100 uM
Plasminogen [7] = target: T3, Plasminogen; assay: Compound was tested for in vitro inhibitory activity against plasmin; summary of the method: as §1
Coagulation factor X [8] = target: T2, Coagulation factor X; assay: Compound was tested for in vitro inhibitory activity against Coagulation factor X at 100 uM
Plasminogen [9] = target: T3, Plasminogen; assay: Compound was tested for in vitro inhibitory activity against plasmin at 100 uM
Canis familiaris [10] = assay: effect on the time to occlusion(TO) in the dog electrolytic injury model at the 0 ug/kg/min to the vein; assay type: functional, Canis lupus familiaris
Summary of the method: (§2)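 Anesthetized dogs received electrolytic injury to the endothelium as the thrombotic stimulus in the femoral artery and a vein. Agent was infused continuously at 0 (control), 1.25, 2.5, 5 or 10 μg/kg/min. Time to occlusion was recorded up to a maximum of 240 min. n = 12 control, 4 at 1.25, and 5 at each other dose; mean ± SEM.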

Canis familiaris [11] = assay: effect on the time to occlusion(TO) in the dog electrolytic injury model at the 5 ug/kg/min to the vein; assay type: functional, Canis lupus familiaris; summary of the method: as §2
Canis familiaris [12] = assay: effect on the time to occlusion(TO) in the dog electrolytic injury model at the 1.25 ug/kg/min to the artery; assay type: functional, Canis lupus familiaris; summary of the method: as §2
Canis familiaris [13] = assay: effect on the time to occlusion(TO) in the dog electrolytic injury model at the 1.25 ug/kg/min to the vein; assay type: functional, Canis lupus familiaris; summary of the method: as §2
Canis familiaris [14] = assay: effect on the time to occlusion(TO) in the dog electrolytic injury model at the 5 ug/kg/min to the artery; assay type: functional, Canis lupus familiaris; summary of the method: as §2
Oryctolagus cuniculus [15] = assay: effect on the time to occlusion in the rabbit Veno-venous Shunt model by administering through intravenous (IV) bolus (60 ug/kg) + infusion (2 ug/kg/min); assay type: functional
Summary of the method: (§3)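 Rabbit veno-venous shunt containing cotton threads. Test agent was given as an iv bolus plus continuous infusion at the stated dose. The endpoint was time to occlusion of the shunt vessel, observed over a 2-h window. Incidence of occlusion per group was recorded. n = 5 per dose group, mean ± SE.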

[16] = target: T5, Coagulation factor VII (Homo sapiens) (UniProt P08709); assay: Compound was tested for in vitro inhibitory activity against coagulation factor VII at 100 uM
T5 sequence (whole entry): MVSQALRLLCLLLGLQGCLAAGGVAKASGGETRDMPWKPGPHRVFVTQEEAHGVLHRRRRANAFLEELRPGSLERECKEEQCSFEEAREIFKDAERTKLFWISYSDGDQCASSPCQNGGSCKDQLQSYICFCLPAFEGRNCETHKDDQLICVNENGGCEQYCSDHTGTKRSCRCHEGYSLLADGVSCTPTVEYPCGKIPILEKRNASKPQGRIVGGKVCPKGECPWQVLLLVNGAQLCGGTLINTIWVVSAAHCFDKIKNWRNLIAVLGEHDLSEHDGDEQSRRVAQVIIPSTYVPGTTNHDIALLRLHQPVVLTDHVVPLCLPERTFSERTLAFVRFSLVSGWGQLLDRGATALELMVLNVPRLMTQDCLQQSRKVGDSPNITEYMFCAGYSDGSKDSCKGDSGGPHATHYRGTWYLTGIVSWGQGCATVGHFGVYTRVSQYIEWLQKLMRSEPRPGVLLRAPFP

Homo sapiens [17] = species: Homo sapiens; assay: In Vitro evaluation for the concentration for 2 fold prolongation of Prolonged activated partial thromboplastin Time (aPTT) assay in human; assay type: functional
Summary of the method: (§4)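 Clotting assays (PT or aPTT) used pooled plasma from the named species with added inhibitor. The value is the concentration giving a 2-fold prolongation of clotting time. Determinations were done in duplicate.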

[18] = Compound was tested for in vitro inhibitory activity against Chymotrypsinogen at 100 uM
Canis familiaris [19] = assay: effect on the time to occlusion(TO) in the dog electrolytic injury model at the 10 ug/kg/min to the vein; assay type: functional, Canis lupus familiaris; summary of the method: as §2
Canis familiaris [20] = assay: effect on the time to occlusion(TO) in the dog electrolytic injury model at the 10 ug/kg/min to the artery; assay type: functional, Canis lupus familiaris; summary of the method: as §2
Oryctolagus cuniculus [21] = assay: effect on the time to occlusion in the rabbit Veno-venous Shunt model by administering through intravenous (IV) bolus (90 ug/kg) + infusion (3 ug/kg/min); assay type: functional; summary of the method: as §3
Oryctolagus cuniculus [22] = assay: effect on the time to occlusion in the rabbit Veno-venous Shunt model by administering through intravenous (IV) bolus (30 ug/kg) + infusion (1 ug/kg/min); assay type: functional; summary of the method: as §3
Canis familiaris [23] = assay: effect on the time to occlusion(TO) in the dog electrolytic injury model at the 2.5 ug/kg/min to the artery; assay type: functional, Canis lupus familiaris; summary of the method: as §2
Canis familiaris [24] = assay: effect on the time to occlusion(TO) in the dog electrolytic injury model at the 0 ug/kg/min to the artery; assay type: functional, Canis lupus familiaris; summary of the method: as §2
Oryctolagus cuniculus [25] = species: Oryctolagus cuniculus; assay: In Vitro evaluation for the concentration for 2 fold prolongation of Prolonged activated partial thromboplastin Time (aPTT) assay in rabbit; assay type: functional; summary of the method: as §4
[26] = target: Vitamin K-dependent protein C (Homo sapiens, UniProt P04070); assay: Compound was tested for in vitro inhibitory activity against activated protein C
Vitamin K-dependent protein C, sequence (P04070 43-197 limits assumed): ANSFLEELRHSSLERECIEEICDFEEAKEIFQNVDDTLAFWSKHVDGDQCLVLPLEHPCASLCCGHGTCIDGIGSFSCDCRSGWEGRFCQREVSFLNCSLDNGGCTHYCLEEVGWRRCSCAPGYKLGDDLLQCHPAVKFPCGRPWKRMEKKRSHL
Vitamin K-dependent protein C, sequence (P04070 212-461 limits assumed): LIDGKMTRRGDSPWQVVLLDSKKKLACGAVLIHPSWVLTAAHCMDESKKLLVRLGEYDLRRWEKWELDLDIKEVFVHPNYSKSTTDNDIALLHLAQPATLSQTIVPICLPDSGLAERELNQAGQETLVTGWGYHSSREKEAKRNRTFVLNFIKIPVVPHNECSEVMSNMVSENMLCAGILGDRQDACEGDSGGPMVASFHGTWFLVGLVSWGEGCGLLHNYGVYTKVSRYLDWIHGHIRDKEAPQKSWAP

Oryctolagus cuniculus [27] = species: Oryctolagus cuniculus; assay: In Vitro evaluation for the concentration for 2 fold prolongation of Prothrombin Time (PT) assay in rabbit; assay type: functional; summary of the method: as §4
Coagulation factor X [28] = target: T2, Coagulation factor X; assay: Compound was tested for in vitro inhibitory activity against Prothrombinase
Canis familiaris [29] = assay: effect on the time to occlusion(TO) in the dog electrolytic injury model at the 2.5 ug/kg/min to the vein; assay type: functional, Canis lupus familiaris; summary of the method: as §2
Canis lupus familiaris [30] = species: Canis lupus familiaris; assay: In Vitro evaluation for the concentration for 2 fold prolongation of Prothrombin Time (PT) assay in dog
Homo sapiens [31] = species: Homo sapiens; assay: In Vitro evaluation for the concentration for 2 fold prolongation of Prothrombin Time (PT) assay in human
Canis lupus familiaris [32] = species: Canis lupus familiaris; assay: In Vitro evaluation for the concentration for 2 fold prolongation of Prolonged activated partial thromboplastin Time (aPTT) assay in dog

T1 sequence (P07477 whole entry): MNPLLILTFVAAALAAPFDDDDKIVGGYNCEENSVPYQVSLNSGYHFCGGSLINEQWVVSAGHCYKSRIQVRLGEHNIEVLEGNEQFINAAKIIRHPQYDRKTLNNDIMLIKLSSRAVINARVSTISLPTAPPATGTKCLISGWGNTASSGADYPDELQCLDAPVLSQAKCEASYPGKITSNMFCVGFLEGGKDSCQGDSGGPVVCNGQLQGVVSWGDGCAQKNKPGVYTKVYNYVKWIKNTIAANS

SMILES: CC1CCCC(C)N1CCCCCN1C(=O)C(c2ccccc2Cl)Oc2ccccc21 (stereo unspecified)
pIC50 (Serine protease 1 [1]): 4.41
pIC50 (Coagulation factor X [2]): 4.80
inhibition (Plasminogen [3]): 23%
pIC50 (Prothrombin [4]): 4.19

SMILES: CC1CCCC(C)N1CCCCCN1C(=O)C(c2ccc(Cl)cc2)Oc2ccccc21 (stereo unspecified)
pIC50 (Coagulation factor X [2]): 4.64
inhibition (Plasminogen [3]): 30%
inhibition (Prothrombin [5]): 38%
inhibition (Serine protease 1 [6]): 46%

SMILES: CC1CCCC(C)N1CCCCCN1C(=O)C(c2ccc(C(=N)NO)cc2)Oc2ccccc21 (stereo unspecified)
pIC50 (Coagulation factor X [2]): 4.18
inhibition (Plasminogen [3]): 10%
inhibition (Prothrombin [5]): 18%
inhibition (Serine protease 1 [6]): 8%

SMILES: COc1ccc(C2Oc3ccccc3N(CCCCCN3C(C)CCCC3C)C2=O)cc1OC (stereo unspecified)
inhibition (Coagulation factor X [8]): 31%
inhibition (Plasminogen [3]): 0%
inhibition (Prothrombin [5]): 0%
inhibition (Serine protease 1 [6]): 0%

SMILES: COc1cc(C2Oc3ccccc3N(CCCCCN3C(C)CCCC3C)C2=O)cc(OC)c1OC (stereo unspecified)
inhibition (Coagulation factor X [8]): 30%
inhibition (Plasminogen [3]): 20%
inhibition (Prothrombin [5]): 30%
inhibition (Serine protease 1 [6]): 12%

SMILES: CC1CCCC(C)N1CCCCCN1C(=O)C(c2ccccc2)Oc2ccccc21 (stereo unspecified)
inhibition (Plasminogen [9]): 26%
pIC50 (Coagulation factor X [2]): 4.57
inhibition (Prothrombin [5]): 19%
inhibition (Serine protease 1 [6]): 2.8%

SMILES: CC1CCCC(C)N1CCCCCN1C(=O)C(c2cccc(C(=N)NN3CCOCC3)c2)Oc2ccccc21 (stereo unspecified)
inhibition (Plasminogen [9]): 0%
inhibition (Prothrombin [5]): 15%
inhibition (Serine protease 1 [6]): 58%

SMILES: Cc1ccc(C2Oc3ccccc3N(CCCCCN3C(C)CCCC3C)C2=O)cc1 (stereo unspecified)
pIC50 (Coagulation factor X [2]): 4.55
inhibition (Plasminogen [3]): 13%
inhibition (Prothrombin [5]): 33%
inhibition (Serine protease 1 [6]): 18%

Further lines, with some results ahead:

pIC50 (Coagulation factor X [2]): 5.25
inhibition (Plasminogen [3]): 11%
inhibition (Prothrombin [5]): 19%
inhibition (Serine protease 1 [6]): 21%
SMILES: CC1CCCC(C)N1CCCCCN1C(=O)C(c2cccc(C(=N)NO)c2)Oc2ccccc21 (stereo unspecified)

pIC50 (Serine protease 1 [1]): 6.00
pIC50 (Coagulation factor X [2]): 7.28
pIC50 (Plasminogen [7]): 4.68
pIC50 (Prothrombin [4]): 5.47
SMILES: N=C(N)c1cccc(C2Oc3ccccc3N(CCCCCN3CCCCC3)C2=O)c1 (stereo unspecified)

pIC50 (Serine protease 1 [1]): 5.60
pIC50 (Coagulation factor X [2]): 5.80
pIC50 (Plasminogen [7]): 5.66
pIC50 (Prothrombin [4]): 5.72
SMILES: CCCCCCN(CCCCCC)CCCCCN1C(=O)C(c2cccc(C(=N)N)c2)Oc2ccccc21 (stereo unspecified)

pIC50 (Coagulation factor X [2]): 8.52
inhibition [16]: 32%
inhibition [18]: 24%
pIC50 [26]: 4.64
pIC50 (Plasminogen [7]): 5.08
pIC50 (Coagulation factor X [28]): 8.40
SMILES: CC1CCCC(C)N1CCCCCN1C(=O)C(c2cccc(C(=N)N)c2)Oc2ccccc21 (stereo unspecified)
TO (Canis familiaris [10]): 120 min
TO (Canis familiaris [11]): 220 min
TO (Canis familiaris [12]): 148 min
TO (Canis familiaris [13]): 125 min
TO (Canis familiaris [14]): 240 min
TO (Oryctolagus cuniculus [15]): 37 min
Concentration (Homo sapiens [17]): 0.34 µM
TO (Canis familiaris [19]): 240 min
TO (Canis familiaris [20]): 240 min
TO (Oryctolagus cuniculus [21]): 98 min
TO (Oryctolagus cuniculus [22]): 27 min
TO (Canis familiaris [23]): 167 min
TO (Canis familiaris [24]): 87 min
Concentration (Oryctolagus cuniculus [25]): 0.15 µM
Concentration (Oryctolagus cuniculus [27]): 0.33 µM
TO (Canis familiaris [29]): 144 min
Concentration (Canis lupus familiaris [30]): 0.57 µM
Concentration (Homo sapiens [31]): 0.17 µM
Concentration (Canis lupus familiaris [32]): 0.19 µM

pIC50 (Serine protease 1 [1]): 5.68
pIC50 (Coagulation factor X [2]): 7.17
pIC50 (Plasminogen [7]): 4.92
pIC50 (Prothrombin [4]): 5.25
SMILES: CC1CCCC(C)N1CCCCCCN1C(=O)C(c2cccc(C(=N)N)c2)Oc2ccccc21 (stereo unspecified)

pIC50 (Serine protease 1 [1]): 5.92
inhibition (Plasminogen [9]): 72%
pIC50 (Coagulation factor X [2]): 6.92
pIC50 (Prothrombin [4]): 5.92
SMILES: CC(C)N(CCCCCN1C(=O)C(c2cccc(C(=N)N)c2)Oc2ccccc21)C(C)C (stereo unspecified)

From ChEMBL document CHEMBL1133480, “Rational design, synthesis, and biological activity of benzoxazinones as novel factor Xa inhibitors” (J Med Chem, 2000)
